The record followed here is ChEMBL document CHEMBL3098025, “Optimization of potency and pharmacokinetics of tricyclic indole derived inhibitors of HCV NS5B polymerase. Identification of ester prodrugs with improved oral pharmacokinetics” (Bioorg Med Chem, 2014).

Series [1] relates to Hepatitis C virus. As to the kind of experiment: Antiviral activity against HCV1b assessed as inhibition of viral replication. In kind it is functional, organism-based, Hepacivirus hominis. To be noted: genotype 1b. In a few lines: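 In the cell-based HCV replicon assay, viral RNA levels were measured. EC50 is the concentration giving a 50% reduction in replicon RNA.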
A short description of series [2]: AUC (0 to 6 hrs) in Sprague-Dawley rat at 10 mg/kg, po. In kind it is ADME, organism-based. The arrangement: time < 6 hr, dose 10 mg/kg, route oral. Particulars: plasma. In a few lines:
(§1)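 Sprague Dawley rats received esters orally at 10 mg/kg in 0.4% methylcellulose, given as trifluoroacetate salts. Plasma levels of both the intact ester prodrug and the acid metabolite were measured. AUC was integrated over 0–6 h after dosing.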

The nature of series [3]: Inhibition of HCV1b NS5B polymerase. The arrangement: species or system Hepatitis C virus subtype 1b.
Series [4] is described as follows: AUC (0 to 6 hrs) in cynomolgus monkey at 3 mg/kg, po. In kind it is ADME, organism-based, Macaca fascicularis. Set-up: time < 6 hr, dose 3 mg/kg, route oral. To be noted: plasma.
The test system of series [5] is Cynomolgus monkey. Briefly: Prodrug conversion in cynomolgus monkey assessed as AUC (0 to 24 hrs) of 4-Fluoro-6-((6-fluoro-1H-benzo[d]imidazol-5-yl)methyl)-8-(2-oxo-1,2-dihydropyridin-3-yl)-6H-furo[2,3-e]indole-7-carboxylic acid level at 3 mg/kg, po. In kind it is ADME, organism-based, Macaca fascicularis. The arrangement: time < 24 hr, dose 3 mg/kg, route oral. Particulars: in vivo.

In series [6] the test system is Rattus norvegicus. Briefly: Prodrug conversion in Sprague-Dawley rat assessed as AUC (0 to 24 hrs) of 4-Fluoro-6-((6-fluoro-1H-benzo[d]imidazol-5-yl)methyl)-8-(2-oxo-1,2-dihydropyridin-3-yl)-6H-furo[2,3-e]indole-7-carboxylic acid level at 10 mg/kg, po. In kind it is ADME, organism-based. The arrangement: time < 24 hr, dose 10 mg/kg, route oral. Particulars: in vivo. In a few lines:
(§2)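 Dimethylaminoethyl ester prodrugs were dosed orally to rats at 10 mg/kg in 0.4% methylcellulose.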

Series [7] has as its system Rattus norvegicus. As to the kind of experiment: Prodrug conversion in Sprague-Dawley rat assessed as AUC (0 to 6 hrs) of 6-((6-Chloro-1H-benzo[d]imidazol-5-yl)methyl)-4-fluoro-8-(2-oxo-1,2-dihydropyridin-3-yl)-6H-furo[2,3-e]indole-7-carboxylic acid level at 10 mg/kg, po. In kind it is ADME, organism-based. Particulars: in vivo. The arrangement: time < 6 hr, dose 10 mg/kg, route oral. In a few lines: as §1

The subject of series [8] is Rattus norvegicus. As to the kind of experiment: Prodrug conversion in Sprague-Dawley rat assessed as AUC (0 to 6 hrs) of parent compound level at 10 mg/kg, po. To be noted: in vivo. In kind it is ADME, organism-based. Set-up: time < 6 hr, dose 10 mg/kg, route oral. In a few lines:
as §1

The test system of series [9] is Cynomolgus monkey. As to the kind of experiment: Prodrug conversion in cynomolgus monkey assessed as AUC (0 to 24 hrs) of 6-((6-Chloro-1H-benzo[d]imidazol-5-yl)methyl)-4-fluoro-8-(2-oxo-1,2-dihydropyridin-3-yl)-6H-furo[2,3-e]indole-7-carboxylic acid level at 3 mg/kg, po. To be noted: in vivo. In kind it is ADME, organism-based, Macaca fascicularis. Set-up: time < 24 hr, dose 3 mg/kg, route oral.

Series [10] concerns Rattus norvegicus. Briefly: Prodrug conversion in Sprague-Dawley rat assessed as AUC (0 to 24 hrs) of 6-((6-Chloro-1H-benzo[d]imidazol-5-yl)methyl)-4-fluoro-8-(2-oxo-1,2-dihydropyridin-3-yl)-6H-furo[2,3-e]indole-7-carboxylic acid level at 10 mg/kg, po. To be noted: in vivo. The arrangement: time < 24 hr, dose 10 mg/kg, route oral. In kind it is ADME, organism-based. In a few lines: as §2

The test system of series [11] is Cynomolgus monkey. As to the kind of experiment: Prodrug conversion in cynomolgus monkey assessed as AUC (0 to 24 hrs) of 4-Fluoro-6-((6-fluoro-1H-indazol-5-yl)methyl)-8-(2-oxo-1,2-dihydropyridin-3-yl)-6H-furo[2,3-e]indole-7-carboxylic acid level at 3 mg/kg, po. In kind it is ADME, organism-based, Macaca fascicularis. Set-up: time < 24 hr, dose 3 mg/kg, route oral. To be noted: in vivo.

Series [12] concerns Rattus norvegicus. Briefly: Prodrug conversion in Sprague-Dawley rat assessed as AUC (0 to 24 hrs) of 4-Fluoro-6-((6-fluoro-1H-indazol-5-yl)methyl)-8-(2-oxo-1,2-dihydropyridin-3-yl)-6H-furo[2,3-e]indole-7-carboxylic acid level at 10 mg/kg, po. In kind it is ADME, organism-based. The arrangement: time < 24 hr, dose 10 mg/kg, route oral. Particulars: in vivo. In a few lines:
as §2

By EC50 is commonly meant the midpoint of the concentration-response curve. The term AUC(0-t) denotes the area under the concentration-time curve up to a stated or last time point. The IC50 is the point on the concentration scale where inhibition reaches its midpoint. `O=C(O)c1c(-c2ccc[nH]c2=O)c2c3occc3c(F)cc2n1Cc1ccc2nc[nH]c2c1`: the EC50 in [1] came out at 30 nM. The same compound displayed an AUC(0-t) at 6 h in [2] of 9.3 µM·h. This compound registered an IC50 in [3] of 5 nM.

Turning to `Nc1n[nH]c2cc(Cn3c(C(=O)O)c(-c4ccc[nH]c4=O)c4c5occc5c(F)cc43)c(F)cc12`, the EC50 in [1] turned out to be 12 nM. For the same compound, the AUC(0-t) at 6 h in [2] was found to be 3.6 µM·h. The compound also showed an IC50 in series [3] of 5 nM.

As to `O=C(O)c1c(-c2ccc[nH]c2=O)c2c3occc3c(F)cc2n1Cc1cc2cn[nH]c2cc1F`, the AUC(0-t) at 6 h was 1 µM·h in series [4] and 9.3 µM·h in [2]. The EC50 in [1] came out at 4 nM. This compound came in with an IC50 in series [3] of 3 nM.

A word on the AUC: it is the area under the concentration-time curve, a measure of exposure. Turning to `CN(C)CCOC(=O)c1c(-c2ccc[nH]c2=O)c2c3occc3c(F)cc2n1Cc1cc2[nH]cnc2cc1F.O=C(O)C(F)(F)F`, the AUC in series [5] was determined as 14.6 µM·h; in series [6], 159 µM·h. Further, the EC50 in [1] turned out to be 6 nM.

`Nc1cc(Cn2c(C(=O)O)c(-c3ccc[nH]c3=O)c3c4occc4c(F)cc32)c2ccccc2n1`: the AUC(0-t) at 6 h in series [4] was found to be 0.4 µM·h; in [2] it was 24 µM·h. The EC50 in series [1] came to 6 nM. Also, in series [3], half-maximal inhibition (IC50) was put at 4 nM.

Take `CC(OC(=O)c1c(-c2ccc[nH]c2=O)c2c3occc3c(F)cc2n1Cc1cc2[nH]cnc2cc1Cl)c1ccccc1` (stereo not given): the figures for the AUC in series [7] and in series [8] were 0.2 µM·h and 0.3 µM·h, respectively.

Turning to `Cc1cc2[nH]ncc2cc1Cn1c(C(=O)O)c(-c2ccc[nH]c2=O)c2c3occc3c(F)cc21`, in series [1], the EC50 was found to be 2 nM. The compound further returned an AUC(0-t) at 6 h in [2] of 2.1 µM·h. The compound also showed an IC50 in series [3] of 3 nM.

`O=C(O)c1c(-c2ccc[nH]c2=O)c2c3occc3c(F)cc2n1Cc1cc2c(=O)cc[nH]c2cc1F`: the concentration giving a half-maximal response (EC50) in series [1] is 7 nM. For the same compound, the IC50 in series [3] was determined as 3 nM.

For the compound `CC(CN(C)C)OC(=O)c1c(-c2ccc[nH]c2=O)c2c3occc3c(F)cc2n1Cc1cc2[nH]cnc2cc1Cl.O=C(O)C(F)(F)F` (stereo not given), the AUC was 32.6 µM·h in series [7] and 0.8 µM·h in series [8].

Turning to `CN(C)CCOC(=O)c1c(-c2ccc[nH]c2=O)c2c3occc3c(F)cc2n1Cc1cc2[nH]cnc2cc1Cl.O=C(O)C(F)(F)F`, the AUC in series [7] is 32.5 µM·h; in [9] it was 14 µM·h; in [8], 0.5 µM·h; in series [10] it was 208 µM·h. In addition, the EC50 in [1] worked out at 13 nM.

Consider `CN(C)CCCOC(=O)c1c(-c2ccc[nH]c2=O)c2c3occc3c(F)cc2n1Cc1cc2[nH]cnc2cc1Cl.O=C(O)C(F)(F)F`, for which the AUC in [7] was found to be 0.7 µM·h; in series [8], 9.1 µM·h.

In the case of `CN(C)CCOC(=O)c1c(-c2ccc[nH]c2=O)c2c3occc3c(F)cc2n1Cc1cc2cn[nH]c2cc1F.O=C(O)C(F)(F)F`, the AUC was 33 µM·h in series [11] and 222 µM·h in series [12]. In series [1], the EC50 stood at 6 nM.

With `O=C(O)C(F)(F)F.O=C(OCCN1CCOCC1)c1c(-c2ccc[nH]c2=O)c2c3occc3c(F)cc2n1Cc1cc2[nH]cnc2cc1Cl`, the AUC in [7] came out at 5.5 µM·h; in [8], 0.2 µM·h.

As for `COCCOC(=O)c1c(-c2ccc[nH]c2=O)c2c3occc3c(F)cc2n1Cc1cc2[nH]cnc2cc1Cl`, the AUC stood at 1.1 µM·h in series [7] and 0.2 µM·h in series [8].
